Results as given in paper PMC10548181 (RSC Advances, 2023).

What was measured:
[1] = tested on: human liver carcinoma (HepG-2); experiment: MTT anti-proliferative assay on HepG-2; assay type: cell-based; details: HepG2, 48 h, read-out: IC50 (μM) ± SD HepG-2, MTT, 48 h, HepG-2
Procedure, shortened: (§1)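 Cells grown at 37 °C in humidified 5% CO2 and seeded at 5 × 10^4 per well. Exposed 48 h at 37 °C to a concentration series of test compound, or doxorubicin as positive control, in serum-free medium with DMSO. MTT solution (2.5 mg ml−1) added for 4 h, formazan dissolved in DMSO, absorbance read at 590 nm. Viability taken as percent of untreated control; technical triplicate, three biological replicates, mean ± SD; IC50 by probit analysis.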

[2] = tested on: HCT-116 (human colorectal carcinoma); experiment: MTT anti-proliferative assay on HCT-116; assay type: cell-based; details: HCT-116, 48 h, read-out: IC50 (μM) ± SD HCT-116
Procedure, shortened: as §1

[3] = tested on: MCF-7 (human breast adenocarcinoma); experiment: MTT anti-proliferative assay on MCF-7; assay type: cell-based; details: MCF7, 48 h, read-out: IC50 (μM) ± SD MCF-7, MTT, 48 h, MCF-7
Procedure, shortened: as §1

[4] = molecular target: PI3Kβ (p110β/p85α) (Homo sapiens, UniProt P42338); experiment: In vitro PI3K activity assay; assay type: biochemical
Sequence of PI3Kβ (p110β/p85α) (P42338 whole entry): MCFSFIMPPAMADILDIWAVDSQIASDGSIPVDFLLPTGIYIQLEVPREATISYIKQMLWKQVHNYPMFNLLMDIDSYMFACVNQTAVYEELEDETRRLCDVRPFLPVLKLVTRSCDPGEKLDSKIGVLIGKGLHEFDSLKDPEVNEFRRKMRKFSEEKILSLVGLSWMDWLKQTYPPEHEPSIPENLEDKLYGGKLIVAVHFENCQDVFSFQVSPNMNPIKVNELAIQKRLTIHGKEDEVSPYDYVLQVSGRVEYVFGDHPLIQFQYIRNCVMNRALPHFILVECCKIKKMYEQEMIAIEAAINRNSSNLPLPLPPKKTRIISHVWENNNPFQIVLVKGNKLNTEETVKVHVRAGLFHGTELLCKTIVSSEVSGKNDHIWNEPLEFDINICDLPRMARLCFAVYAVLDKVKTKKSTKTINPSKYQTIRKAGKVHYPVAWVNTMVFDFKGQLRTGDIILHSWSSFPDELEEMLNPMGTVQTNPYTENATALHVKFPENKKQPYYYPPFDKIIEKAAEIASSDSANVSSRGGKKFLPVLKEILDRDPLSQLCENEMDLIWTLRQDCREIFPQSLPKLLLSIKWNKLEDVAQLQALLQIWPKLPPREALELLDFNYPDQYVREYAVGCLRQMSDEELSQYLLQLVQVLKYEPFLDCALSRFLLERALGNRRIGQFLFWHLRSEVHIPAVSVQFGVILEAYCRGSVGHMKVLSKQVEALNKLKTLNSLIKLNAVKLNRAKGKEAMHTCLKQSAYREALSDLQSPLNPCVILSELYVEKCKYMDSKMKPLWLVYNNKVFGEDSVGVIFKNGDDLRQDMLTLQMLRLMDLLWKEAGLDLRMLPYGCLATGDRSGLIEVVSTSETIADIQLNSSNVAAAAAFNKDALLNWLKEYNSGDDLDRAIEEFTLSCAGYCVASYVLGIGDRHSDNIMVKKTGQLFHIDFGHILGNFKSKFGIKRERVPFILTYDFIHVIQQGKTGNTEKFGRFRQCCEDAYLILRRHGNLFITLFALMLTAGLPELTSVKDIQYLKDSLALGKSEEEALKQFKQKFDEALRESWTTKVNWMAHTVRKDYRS
Sequence of PI3Kβ (p110β/p85α) (P27986 whole entry partner): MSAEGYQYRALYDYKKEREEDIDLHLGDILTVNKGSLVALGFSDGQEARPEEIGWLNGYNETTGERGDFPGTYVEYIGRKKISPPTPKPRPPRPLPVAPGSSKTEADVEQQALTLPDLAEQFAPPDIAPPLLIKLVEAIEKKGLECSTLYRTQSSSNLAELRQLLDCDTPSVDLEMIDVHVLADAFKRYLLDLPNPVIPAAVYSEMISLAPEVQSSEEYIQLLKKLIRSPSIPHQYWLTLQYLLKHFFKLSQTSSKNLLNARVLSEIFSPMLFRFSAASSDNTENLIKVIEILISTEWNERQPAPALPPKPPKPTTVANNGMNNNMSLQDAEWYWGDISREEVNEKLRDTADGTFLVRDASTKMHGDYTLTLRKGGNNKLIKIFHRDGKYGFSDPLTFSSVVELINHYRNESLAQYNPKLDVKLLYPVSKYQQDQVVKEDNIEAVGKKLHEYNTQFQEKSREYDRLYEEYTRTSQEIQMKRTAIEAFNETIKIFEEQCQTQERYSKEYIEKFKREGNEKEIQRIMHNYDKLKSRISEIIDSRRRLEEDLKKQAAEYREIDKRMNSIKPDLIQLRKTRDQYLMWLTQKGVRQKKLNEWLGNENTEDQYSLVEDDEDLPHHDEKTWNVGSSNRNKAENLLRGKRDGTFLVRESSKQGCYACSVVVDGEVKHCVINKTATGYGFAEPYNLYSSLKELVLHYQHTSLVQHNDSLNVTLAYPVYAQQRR

[5] = molecular target: mTOR (Homo sapiens, UniProt P42345); experiment: In vitro m-TOR activity assay; assay type: biochemical
[6] = molecular target: EGFR (Homo sapiens, UniProt P00533); experiment: In vitro EGFR kinase activity assay; assay type: biochemical
Sequence of EGFR (P00533 25-1210): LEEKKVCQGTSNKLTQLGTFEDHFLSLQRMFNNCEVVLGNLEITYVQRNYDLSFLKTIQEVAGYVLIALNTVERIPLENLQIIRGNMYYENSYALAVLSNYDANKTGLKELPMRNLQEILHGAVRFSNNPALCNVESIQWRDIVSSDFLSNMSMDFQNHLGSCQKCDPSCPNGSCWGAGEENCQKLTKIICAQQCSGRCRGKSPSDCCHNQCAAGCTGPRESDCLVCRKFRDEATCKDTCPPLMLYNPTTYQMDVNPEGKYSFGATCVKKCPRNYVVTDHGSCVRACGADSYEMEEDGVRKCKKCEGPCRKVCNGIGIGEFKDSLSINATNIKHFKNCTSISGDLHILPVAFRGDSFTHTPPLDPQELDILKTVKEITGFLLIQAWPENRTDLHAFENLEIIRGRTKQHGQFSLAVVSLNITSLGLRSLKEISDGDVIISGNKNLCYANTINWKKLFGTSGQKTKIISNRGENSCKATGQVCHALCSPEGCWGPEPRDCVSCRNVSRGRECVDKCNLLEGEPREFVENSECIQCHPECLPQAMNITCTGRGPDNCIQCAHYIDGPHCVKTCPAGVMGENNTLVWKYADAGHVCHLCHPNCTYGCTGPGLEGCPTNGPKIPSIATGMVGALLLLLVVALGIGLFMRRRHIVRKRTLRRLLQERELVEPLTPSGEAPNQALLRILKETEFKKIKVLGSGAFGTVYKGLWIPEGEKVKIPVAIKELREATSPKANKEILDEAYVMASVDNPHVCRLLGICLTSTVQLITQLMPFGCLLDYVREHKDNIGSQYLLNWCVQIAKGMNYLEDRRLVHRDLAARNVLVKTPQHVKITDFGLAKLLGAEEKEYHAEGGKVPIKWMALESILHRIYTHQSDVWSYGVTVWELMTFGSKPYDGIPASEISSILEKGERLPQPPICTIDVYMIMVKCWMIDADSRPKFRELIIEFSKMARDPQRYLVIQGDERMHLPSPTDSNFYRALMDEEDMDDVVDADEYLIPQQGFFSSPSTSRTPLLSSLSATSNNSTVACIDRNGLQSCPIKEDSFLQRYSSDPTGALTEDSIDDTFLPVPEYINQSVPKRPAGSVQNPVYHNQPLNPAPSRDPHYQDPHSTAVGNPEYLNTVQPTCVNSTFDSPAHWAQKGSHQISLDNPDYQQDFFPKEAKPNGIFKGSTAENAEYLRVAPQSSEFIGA

[7] = tested on: MCF-7 cells; experiment: Apoptosis assay; assay type: cell-based, human
[8] = tested on: MCF-7 cells; experiment: Cell cycle analysis; assay type: cell-based, human
Procedure, shortened: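 MCF-7 cells seeded at 8 × 10^4, held overnight at 37 °C with 5% CO2, then treated 48 h with test compound. Pelleted at 300 g for 5 min and fixed in 70% ethanol on ice for 15 min. Flow cytometry run within 1 h of staining.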

Structure (SMILES)	IC50 [1] [µM]	IC50 [2] [µM]	IC50 [3] [µM]	IC50 [4] [µM]	IC50 [5] [µM]	IC50 [6] [µM]	effect on apoptosis [7]	effect on cell cycle progression [8]
CC(=O)c1sc(=NN=C(C)c2c(O)c3ccccc3oc2=O)[nH]c1C [Compound 4a, 3-{1-[(5-Acetyl-4-methyl-3H-thiazol-2-ylidene)-hydrazono]-ethyl}-4-hydroxy-2H-chromen-2-one]	48.8 ± 3.1	31.4 ± 3.1	25.6 ± 3.1	–	–	–	–	–
CC(=NN=c1scc(-c2ccccc2)n1C)c1c(O)c2ccccc2oc1=O [Compound 5b, 3-{1-[(3-Methyl-4-phenyl-3H-thiazol-2-ylidene)-hydrazono]-ethyl}-4-hydroxy-2H-chromen-2-one]	66.4 ± 5.6	42.4 ± 4.1	34.6 ± 2.9	–	–	–	–	–
COc1cccc2c1C(=O)c1c(O)c3c(c(O)c1C2=O)C[C@@](O)(C(=O)CO)C[C@@H]3O[C@H]1C[C@H](N)[C@H](O)[C@H](C)O1 [Doxorubicin, reference compound]	63.2 ± 5.8	21.8 ± 2.9	16.7 ± 1.5	–	–	–	–	–
CCn1c(C)csc1=NN=C(C)c1c(O)c2ccccc2oc1=O [Compound 3c, 3-{1-[(3-Ethyl-4-methyl-3H-thiazol-2-ylidene)-hydrazono]-ethyl}-4-hydroxy-2H-chromen-2-one]	68.2 ± 5.6	36.3 ± 3.5	36.5 ± 4.2	–	–	–	–	–
CC(=NN=c1scc(C)n1C)c1c(O)c2ccccc2oc1=O [Compound 3b, 3-{1-[(3,4-Dimethyl-3H-thiazol-2-ylidene)-hydrazono]-ethyl}-4-hydroxy-2H-chromen-2-one]	46.1 ± 3.7	27.2 ± 2.9	34.9 ± 3.1	–	–	–	–	–
CC(=O)c1sc(=NN=C(C)c2c(O)c3ccccc3oc2=O)n(C)c1C [Compound 4b, 3-{1-[(5-Acetyl-3,4-dimethyl-3H-thiazol-2-ylidene)-hydrazono]-ethyl}-4-hydroxy-2H-chromen-2-one]	57.1 ± 4.3	24.3 ± 2.7	32.7 ± 3.5	–	–	–	–	–
CC(=NN=c1[nH]c(C)cs1)c1c(O)c2ccccc2oc1=O [Compound 3a, 3-{1-[(4-Methyl-3H-thiazol-2-ylidene)-hydrazono]-ethyl}-4-hydroxy-2H-chromen-2-one]	42.5 ± 4.1	32.6 ± 3.1	34.5 ± 3.6	–	–	–	–	–
CCn1c(C)c(C(C)=O)sc1=NN=C(C)c1c(O)c2ccccc2oc1=O [Compound 4c, 3-{1-[(5-Acetyl-3-ethyl-4-methyl-3H-thiazol-2-ylidene)-hydrazono]-ethyl}-4-hydroxy-2H-chromen-2-one]	62.5 ± 3.9	38.9 ± 3.2	33.7 ± 3.2	–	–	–	–	–
CNC(=S)NN=C(C)c1c(O)c2ccccc2oc1=O [Compound 2b, 4-Methyl-1-(1-(4-hydroxy-2-oxo-2H-chromen-3-yl)ethylidene)thiosemicarbazide]	48.1 ± 3.9	7.2 ± 0.6	13.6 ± 1.5	1.33 ± 0.074	2.96 ± 0.18	2.28 ± 0.14	–	–

Further lines, with some results ahead:

IC50 [1] [µM]	IC50 [2] [µM]	IC50 [3] [µM]	IC50 [4] [µM]	IC50 [5] [µM]	IC50 [6] [µM]	Structure (SMILES)	effect on apoptosis [7]	effect on cell cycle progression [8]
65.7 ± 5.1	41.2 ± 3.9	32.8 ± 3.5	–	–	–	CC(=NN=C1SCC(=O)N1C)c1c(O)c2ccccc2oc1=O [Compound 7b, 3-Methyl-2-{[1-(4-hydroxy-2-oxo-2H-chromen-3-yl)-ethylidene]-hydrazono}-thiazolidin-4-one]	–	–
42.4 ± 3.5	38.3 ± 4.2	27.4 ± 1.9	–	–	–	CC(=NN=C1NC(=O)C(C)S1)c1c(O)c2ccccc2oc1=O (centres unmarked) [Compound 8a, 5-Methyl-2-{[1-(4-hydroxy-2-oxo-2H-chromen-3-yl)-ethylidene]-hydrazono}-thiazolidin-4-one]	–	–
57.2 ± 4.6	45.6 ± 4.2	26.3 ± 2.5	–	–	–	CC(=NN=c1[nH]c(C)c(N=Nc2ccc(C)cc2)s1)c1c(O)c2ccccc2oc1=O [Compound 9d, 3-{1-[(4-Methyl-5-(4-tolyl)azo-3H-thiazol-2-ylidene)-hydrazono]-ethyl}-4-hydroxy-2H-chromen-2-one]	–	–
82.1 ± 6.1	40.1 ± 4.7	17.8 ± 1.1	–	–	–	CCn1c(C)c(N=Nc2ccc(C)cc2)sc1=NN=C(C)c1c(O)c2ccccc2oc1=O [Compound 9f, 3-{1-[(3-Ethyl-4-methyl-5-(4-tolyl)azo-3H-thiazol-2-ylidene)-hydrazono]-ethyl}-4-hydroxy-2H-chromen-2-one]	–	–
74.4 ± 5.9	55.2 ± 5.1	23.3 ± 1.9	–	–	–	CC(=NN=c1sc(N=Nc2ccc(C)cc2)c(C)n1C)c1c(O)c2ccccc2oc1=O [Compound 9e, 3-{1-[(3,4-Dimethyl-5-(4-tolyl)azo-3H-thiazol-2-ylidene)-hydrazono]-ethyl}-4-hydroxy-2H-chromen-2-one]	–	–
64.1 ± 5.5	37.9 ± 2.5	32.3 ± 3.5	–	–	–	CC(=NN=c1sc(N=Nc2ccccc2)c(C)n1C)c1c(O)c2ccccc2oc1=O [Compound 9b, 3-{1-[(3,4-Dimethyl-5-phenylazo-3H-thiazol-2-ylidene)-hydrazono]-ethyl}-4-hydroxy-2H-chromen-2-one]	–	–
57.2 ± 4.3	20.4 ± 1.9	6.4 ± 0.5	0.131 ± 0.007	0.719 ± 0.04	0.184 ± 0.01	CCOC(=O)c1sc(=NN=C(C)c2c(O)c3ccccc3oc2=O)[nH]c1C [Compound 6a, 4-Methyl-2-{[1-(4-hydroxy-2-oxo-2H-chromen-3-yl)-ethylidene]-hydrazono}-2,3-dihydro-thiazole-5-carboxylic acid ethyl ester]	increase in the early and late cellular apoptosis	cell growth arrest at S phase
41.4 ± 2.9	5.9 ± 0.7	11.2 ± 1.1	0.361 ± 0.02	1.45 ± 0.08	0.563 ± 0.03	CCOC(=O)c1sc(=NN=C(C)c2c(O)c3ccccc3oc2=O)n(C)c1C [Compound 6b, 3,4-Dimethyl-2-{[1-(4-hydroxy-2-oxo-2H-chromen-3-yl)-ethylidene]-hydrazono}-2,3-dihydro-thiazole-5-carboxylic acid ethyl ester]	–	–
45.1 ± 4.1	24.7 ± 1.6	20.7 ± 2.1	–	–	–	CCOC(=O)c1sc(=NN=C(C)c2c(O)c3ccccc3oc2=O)n(CC)c1C [Compound 6c, 3-Ethyl-4-methyl-2-{[1-(4-hydroxy-2-oxo-2H-chromen-3-yl)-ethylidene]-hydrazono}-2,3-dihydro-thiazole-5-carboxylic acid ethyl ester]	–	–
67.2 ± 4.9	44.8 ± 4.5	26.1 ± 3.5	–	–	–	CC(=NN=C1SC(C)C(=O)N1C)c1c(O)c2ccccc2oc1=O (centres unmarked) [Compound 8b, 3,5-Dimethyl-2-{[1-(4-hydroxy-2-oxo-2H-chromen-3-yl)-ethylidene]-hydrazono}-thiazolidin-4-one]	–	–
60.9 ± 4.8	47.2 ± 4.5	32.8 ± 2.8	–	–	–	CCn1c(C)c(N=Nc2ccccc2)sc1=NN=C(C)c1c(O)c2ccccc2oc1=O [Compound 9c, 3-{1-[(3-Ethyl-4-methyl-5-phenylazo-3H-thiazol-2-ylidene)-hydrazono]-ethyl}-4-hydroxy-2H-chromen-2-one]	–	–
80.2 ± 5.9	44.9 ± 4.3	7.4 ± 0.9	–	–	–	CCN1C(=O)C(C)SC1=NN=C(C)c1c(O)c2ccccc2oc1=O (centres unmarked) [Compound 8c, 3-Ethyl-5-methyl-2-{[1-(4-hydroxy-2-oxo-2H-chromen-3-yl)-ethylidene]-hydrazono}-thiazolidin-4-one]	–	–
71.2 ± 5.1	33.9 ± 2.8	33.4 ± 2.8	–	–	–	CC(=NN=c1[nH]c(C)c(N=Nc2ccccc2)s1)c1c(O)c2ccccc2oc1=O [Compound 9a, 3-{1-[(4-Methyl-5-phenylazo-3H-thiazol-2-ylidene)-hydrazono]-ethyl}-4-hydroxy-2H-chromen-2-one]	–	–
